For experiment [1], the species on record is Rattus norvegicus. Put plainly: Induction of NA-induced LPS-treated Sprague-Dawley rat mesenteric vascular artery vasoconstriction effect measured at 100 uM/30 mins preincubation. Format: functional, organism-based. An outline of the steps:
(§1)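 Mesenteric arteries came from SD rats injected with LPS. NA dose-response curves (10 nM–10 μM) were recorded before and after 30 min preincubation with inhibitor. Read-outs were peak perfusion pressure (mmHg) and duration as AUC (mmHg × sec). Data are mean ± SEM of duplicates from four independent experiments.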

The species named for experiment [2] is Rattus norvegicus. The experiment is described as follows: Induction of NA-induced LPS-treated Sprague-Dawley rat mesenteric vascular artery vasoconstriction effect measured at 0.43 uM/30 mins preincubation relative to basal level. Format: functional, organism-based. An outline of the steps: as §1
A short description of experiment [3]: Selectivity ratio of IC50 for bovine recombinant eNOS to IC50 for mouse recombinant iNOS.
Experiment [4] is filed under the species Rattus norvegicus. Put plainly: Reduction of Ach-mediated NO-dependent precontracted Sprague-Dawley rat mesenteric vascular artery vasorelaxation measured at 0.43 uM/30 mins preincubation. The experiment is classed as functional, organism-based. An outline of the steps: (§2)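 Mesenteric arteries were isolated from SD rats and precontracted to ~80% of maximal constriction with 10 μM NA. The inhibitor was preincubated for 30 min, then ACh dose-response curves were run (0.01–3 μM/30 s) against control, followed by L-NAME (100 μM). Data are mean ± SEM of duplicates from four independent experiments, analysed by two-way repeated-measures ANOVA.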

The target in experiment [5] is T1, Nitric oxide synthase, inducible (Mus musculus, UniProt P29477).
T1 sequence (P29477 whole entry): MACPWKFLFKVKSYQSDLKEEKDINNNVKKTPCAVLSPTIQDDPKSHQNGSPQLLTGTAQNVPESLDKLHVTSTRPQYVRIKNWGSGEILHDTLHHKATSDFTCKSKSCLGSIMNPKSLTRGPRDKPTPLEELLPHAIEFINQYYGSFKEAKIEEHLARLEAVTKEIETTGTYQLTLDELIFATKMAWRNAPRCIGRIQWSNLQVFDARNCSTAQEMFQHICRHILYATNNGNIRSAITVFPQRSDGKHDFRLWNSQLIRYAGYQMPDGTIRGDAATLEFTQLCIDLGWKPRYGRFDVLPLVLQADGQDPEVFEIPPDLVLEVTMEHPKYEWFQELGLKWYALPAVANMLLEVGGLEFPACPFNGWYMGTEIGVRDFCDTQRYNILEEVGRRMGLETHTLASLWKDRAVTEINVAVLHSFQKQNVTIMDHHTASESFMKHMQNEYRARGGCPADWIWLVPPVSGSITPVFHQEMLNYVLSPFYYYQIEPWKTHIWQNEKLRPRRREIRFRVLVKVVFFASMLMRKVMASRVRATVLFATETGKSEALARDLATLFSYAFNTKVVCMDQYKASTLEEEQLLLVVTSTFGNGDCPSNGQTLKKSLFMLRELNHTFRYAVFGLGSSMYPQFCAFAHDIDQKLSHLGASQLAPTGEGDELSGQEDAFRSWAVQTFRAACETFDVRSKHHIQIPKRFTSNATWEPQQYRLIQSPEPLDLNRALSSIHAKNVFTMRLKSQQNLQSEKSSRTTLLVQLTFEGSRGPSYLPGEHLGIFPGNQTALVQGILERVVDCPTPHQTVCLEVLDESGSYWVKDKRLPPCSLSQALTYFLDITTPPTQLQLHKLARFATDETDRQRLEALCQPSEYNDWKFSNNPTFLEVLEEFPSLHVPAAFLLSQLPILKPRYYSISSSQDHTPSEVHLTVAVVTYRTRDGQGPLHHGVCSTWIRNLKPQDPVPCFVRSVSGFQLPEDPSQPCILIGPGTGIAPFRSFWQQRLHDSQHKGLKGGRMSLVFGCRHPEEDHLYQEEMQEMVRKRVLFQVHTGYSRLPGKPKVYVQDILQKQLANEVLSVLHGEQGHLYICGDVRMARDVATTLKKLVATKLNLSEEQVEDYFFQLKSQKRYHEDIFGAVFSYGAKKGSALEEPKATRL
The experiment is described as follows: Inhibition of mouse recombinant iNOS using [3H]L-arginine substrate assessed as formation of [3H]L-citruline by liquid scintillation counting analysis. An outline of the steps:
(§3)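 Recombinant enzyme inhibition was read as [3H]L-citrulline formed from [3H]L-arginine. Each inhibitor was tested at seven concentrations in triplicate, with IC50 given as mean ± SD. Selectivity is the eNOS IC50 divided by the iNOS IC50.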

Experiment [6] is filed under the species Rattus norvegicus. Put plainly: Reduction of Ach-mediated NO-dependent precontracted Sprague-Dawley rat mesenteric vascular artery vasorelaxation measured at 100 uM/30 mins preincubation. The experiment is classed as functional, organism-based. An outline of the steps:
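Isolated SD rat mesenteric arteries precontracted with 10 μM NA to about 80% of maximal vasoconstriction. Preincubation 30 min at 100 μM, then dose-response to ACh (0.01–3 μM/30 s) for NO-dependent (eNOS-mediated) vasorelaxation, compared with control curve. Mean ± SEM of duplicates, four independent experiments; two-way repeated-measures ANOVA.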

For experiment [7], the species on record is Rattus norvegicus. Put plainly: Reduction of Ach-mediated NO-dependent precontracted Sprague-Dawley rat mesenteric vascular artery vasorelaxation measured at 0.85 uM/30 mins preincubation. Format: functional, organism-based. An outline of the steps:
as §2

Experiment [8] is filed under the species Rattus norvegicus. Put plainly: Induction of NA-induced LPS-treated Sprague-Dawley rat mesenteric vascular artery vasoconstriction effect measured at 0.43 uM/30 mins preincubation. The experiment is classed as functional, organism-based. An outline of the steps: as §1
For experiment [9], the species on record is Rattus norvegicus. The experiment is described as follows: Induction of NA-induced LPS-treated Sprague-Dawley rat mesenteric vascular artery vasoconstriction effect measured at 1 uM/30 mins preincubation. The experiment is classed as functional, organism-based. An outline of the steps: as §1
The species entered for experiment [10] is Rattus norvegicus. The experiment is described as follows: Reduction of Ach-mediated NO-dependent precontracted Sprague-Dawley rat mesenteric vascular artery vasorelaxation measured up to 0.7 uM/30 mins preincubation. The experiment is classed as functional, organism-based. An outline of the steps:
as §2

Experiment [11] has as its target T2, Nitric oxide synthase 3 (Bos taurus, UniProt P29473).
T2 sequence (P29473 whole entry): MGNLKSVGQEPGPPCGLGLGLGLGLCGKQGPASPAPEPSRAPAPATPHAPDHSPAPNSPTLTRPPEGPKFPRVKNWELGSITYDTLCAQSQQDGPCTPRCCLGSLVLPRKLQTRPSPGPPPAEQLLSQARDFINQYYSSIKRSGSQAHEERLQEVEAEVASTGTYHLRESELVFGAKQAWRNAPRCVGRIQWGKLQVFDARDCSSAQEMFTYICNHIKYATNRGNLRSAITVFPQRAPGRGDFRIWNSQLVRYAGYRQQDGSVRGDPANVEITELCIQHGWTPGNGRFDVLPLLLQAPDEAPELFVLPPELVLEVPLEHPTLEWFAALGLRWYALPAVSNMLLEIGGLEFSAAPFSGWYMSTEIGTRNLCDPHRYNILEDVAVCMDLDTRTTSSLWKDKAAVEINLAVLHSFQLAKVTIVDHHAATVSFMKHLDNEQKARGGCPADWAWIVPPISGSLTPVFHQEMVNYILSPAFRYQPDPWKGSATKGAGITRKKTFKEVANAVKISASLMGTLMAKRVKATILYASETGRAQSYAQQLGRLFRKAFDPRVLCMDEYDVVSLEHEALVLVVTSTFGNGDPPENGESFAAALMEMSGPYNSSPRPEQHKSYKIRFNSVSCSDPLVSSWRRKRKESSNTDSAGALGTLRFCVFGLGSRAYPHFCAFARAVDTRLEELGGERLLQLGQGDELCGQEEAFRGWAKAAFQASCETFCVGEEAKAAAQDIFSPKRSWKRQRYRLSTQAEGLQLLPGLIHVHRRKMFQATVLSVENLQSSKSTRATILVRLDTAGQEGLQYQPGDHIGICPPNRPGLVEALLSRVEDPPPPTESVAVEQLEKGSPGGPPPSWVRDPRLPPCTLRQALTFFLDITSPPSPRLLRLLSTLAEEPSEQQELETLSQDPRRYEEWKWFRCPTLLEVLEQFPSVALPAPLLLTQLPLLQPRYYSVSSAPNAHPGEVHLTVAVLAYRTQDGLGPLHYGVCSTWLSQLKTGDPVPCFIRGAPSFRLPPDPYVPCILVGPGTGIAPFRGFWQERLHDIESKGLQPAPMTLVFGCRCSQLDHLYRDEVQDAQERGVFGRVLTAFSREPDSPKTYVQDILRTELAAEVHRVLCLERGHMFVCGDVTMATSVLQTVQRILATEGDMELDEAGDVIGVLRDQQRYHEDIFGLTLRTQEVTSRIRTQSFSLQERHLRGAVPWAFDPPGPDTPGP
Put plainly: Inhibition of bovine recombinant eNOS using [3H]L-arginine substrate assessed as formation of [3H]L-citruline by liquid scintillation counting analysis. An outline of the steps: as §3

The species entered for experiment [12] is Rattus norvegicus. The experiment is described as follows: Reduction of Ach-mediated NO-dependent precontracted Sprague-Dawley rat mesenteric vascular artery vasorelaxation measured at 1 to 1.2 uM/30 mins preincubation. The experiment is classed as functional, organism-based. An outline of the steps:
as §2

Experiment [13] is filed under the species Rattus norvegicus. Put plainly: Induction of NA-induced LPS-treated Sprague-Dawley rat mesenteric vascular artery vasoconstriction effect measured at 100 uM/30 mins preincubation relative to basal level. The experiment is classed as functional, organism-based.
The species named for experiment [14] is Rattus norvegicus. Put plainly: Reduction of Ach-mediated NO-dependent precontracted Sprague-Dawley rat mesenteric vascular artery vasorelaxation measured at 1 uM/30 mins preincubation. Format: functional, organism-based. An outline of the steps: as §2
Experiment [15] is filed under the species Rattus norvegicus. The experiment is described as follows: Induction of NA-induced LPS-treated Sprague-Dawley rat mesenteric vascular artery vasoconstriction effect measured at 1 uM/30 mins preincubation relative to basal level. Format: functional, organism-based. An outline of the steps:
as §1

Each structure is given as a SMILES string. The source made the active and inactive calls. No cut-off for these calls is given here.

For `CC(=N)NCc1cccc(CNC(=O)CCC(=O)O)c1`, the outcome in [1], in experiment [2], in experiment [7], in experiment [8], in [9] and in experiment [12] was Active. The Ratio IC50 in [3] is more than 2300. Besides, the inhibition entry in experiment [4], in experiment [6] and in experiment [10] was “inactive” each time. The IC50 in [5] is 0.428 µM; in experiment [11], more than 1000 µM.
On to `CC(=N)NCc1cccc(CNC(=O)CCCN)c1`, for which the IC50 in experiment [5] is more than 10 µM.
Consider `CC(=N)NCc1cccc(CNC(=O)c2ccc(C(=O)O)cc2)c1`, for which the Ratio IC50 in [3] was determined as 550. In addition, the results for the IC50 in [5] and in experiment [11] were 0.165 µM and 90.8 µM, respectively.
In the case of `CC(=N)NCc1cccc(CNC(=O)CN)c1`, the IC50 in [5] is more than 10 µM.
Still for that read-out and setting: to `CC(=N)NCc1cccc(CNC(=O)CCN)c1` belongs more than 10 µM.
As for `CC(=N)NCc1cccc(CN(Cc2ccc([N+](=O)[O-])cc2)Cc2ccc([N+](=O)[O-])cc2)c1`, the Ratio IC50 in [3] turned out to be 200. Further, the IC50 in experiment [5] is 0.5 µM; in experiment [11] it was 100 µM.
Consider `CC(=N)NCc1cccc(CNC(=O)CC(=O)O)c1`, for which the IC50 in [5] was more than 10 µM.
Take `CC(=N)NCc1cccc(CNCc2ccccc2[N+](=O)[O-])c1`: the Ratio IC50 in experiment [3] was found to be 300. For the same compound, the IC50 in experiment [5] amounted to 0.1 µM; in experiment [11], 30 µM.
Regarding `COC(=O)[C@@H](N)CCCNC(=N)N[N+](=O)[O-]`, the outcome in [13] was Active. Moreover, the inhibition result in experiment [6] was “Active”.
With `CC(=N)NCc1cccc(CN)c1` [1400W], the inhibition entry in experiment [14] is “inactive”. The IC50 in experiment [5] is 0.1 µM. Further, the outcome in experiment [15] was Active.

Usually IC50 stands for the concentration at which inhibition is half-maximal.

The record behind these values is ChEMBL document CHEMBL3588792, “Selective Acetamidine-Based Nitric Oxide Synthase Inhibitors: Synthesis, Docking, and Biological Studies” (ACS Med Chem Lett, 2015).
